Measured values taken from ChEMBL document CHEMBL2424551, “Synthesis, in vitro evaluation and molecular modelling of naphthalimide analogue as anticancer agents” (2013).
Activity calls are given as the source filed them. No cut-off for these calls is given here.

Key:
Assay type in all cases: functional
[1] = system: HCT-15; test: Growth inhibition of human HCT15 cells at 10 uM after 48 hrs by SRB assay; settings: HCT-15, 48 h, read-out: GI
Method in brief: (§1)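 Cells grown in RPMI 1640 with 5% FBS and 2 mM L-glutamine, plated at 5000–40,000 cells/well by doubling time and preincubated 24 h (37 °C, 5% CO2); a time-zero plate is TCA-fixed. Single dose added, then 48 h incubation. Fixed with cold TCA, stained with 0.4% SRB, dye solubilized in 10 mM Tris base, absorbance at 515 nm; percent growth vs time-zero and untreated control.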

[2] = system: NCI-H522; test: Growth inhibition of human NCI-H522 cells at 10 uM after 48 hrs by SRB assay; settings: NCI-H522, 48 h, read-out: GI; method in brief: as §1
[3] = system: NCI-H322M; test: Growth inhibition of human NCI-H322M cells at 10 uM after 48 hrs by SRB assay; settings: read-out: GI; method in brief: as §1
[4] = system: NCI-H460; test: Growth inhibition of human NCI-H460 cells at 10 uM after 48 hrs by SRB assay; settings: NCI-H460, 48 h, read-out: GI; method in brief: as §1
[5] = system: NCI-H23; test: Growth inhibition of human NCI-H23 cells at 10 uM after 48 hrs by SRB assay; settings: NCI-H23, 48 h, read-out: GI; method in brief: as §1
[6] = system: HOP-92; test: Growth inhibition of human HOP92 cells at 10 uM after 48 hrs by SRB assay; settings: HOP-92, 48 h, read-out: GI; method in brief: as §1
[7] = system: HOP-62; test: Growth inhibition of human HOP62 cells at 10 uM after 48 hrs by SRB assay; settings: HOP-62, 48 h, read-out: GI; method in brief: as §1
[8] = system: MDA-MB-468; test: Growth inhibition of human MDA-MB-468 cells at 10 uM after 48 hrs by SRB assay; method in brief: as §1
[9] = system: BT-549; test: Growth inhibition of human BT549 cells at 10 uM after 48 hrs by SRB assay; settings: BT-549, 48 h, read-out: GI; method in brief: as §1
[10] = system: Hs-578T; test: Growth inhibition of human Hs578T cells at 10 uM after 48 hrs by SRB assay; settings: read-out: GI; method in brief: as §1
[11] = system: MCF7; test: Growth inhibition of human MCF7 cells at 10 uM after 48 hrs by SRB assay; settings: MCF7, 48 h, read-out: GI; method in brief: as §1
[12] = system: PC-3; test: Growth inhibition of human PC3 cells at 10 uM after 48 hrs by SRB assay; settings: PC-3, 48 h, read-out: GI; method in brief: as §1
[13] = system: DU-145; test: Growth inhibition of human DU145 cells at 10 uM after 48 hrs by SRB assay; settings: DU-145, 48 h, read-out: GI; method in brief: as §1
[14] = system: UO-31; test: Growth inhibition of human UO31 cells at 10 uM after 48 hrs by SRB assay; settings: UO-31, 48 h, read-out: GI
Method in brief: (§2)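 NCI 60-cell-line screen with a single 10 µM dose. Cells are grown in RPMI 1640 with 5% FBS and 2 mM L-glutamine, plated at 5000–40,000 cells/well according to doubling time, and preincubated 24 h at 37 °C, 5% CO2; time-zero plates are TCA-fixed at that point. Drug exposure is 48 h. Adherent cells are fixed with cold TCA, stained with 0.4% SRB in 1% acetic acid and read at 515 nm. Percent growth is calculated relative to time-zero and untreated controls and reported as GI%.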

[15] = system: RXF 393; test: Growth inhibition of human RXF393 cells at 10 uM after 48 hrs by SRB assay; settings: RXF 393, 48 h, read-out: GI; method in brief: as §1
[16] = system: SN12C; test: Growth inhibition of human SN12C cells at 10 uM after 48 hrs by SRB assay; settings: read-out: GI; method in brief: as §2
[17] = system: A498; test: Growth inhibition of human A498 cells at 10 uM after 48 hrs by SRB assay; settings: A498, 48 h, read-out: GI; method in brief: as §1
[18] = system: ACHN; test: Growth inhibition of human ACHN cells at 10 uM after 48 hrs by SRB assay; settings: read-out: GI; method in brief: as §1
[19] = system: CAKI-1; test: Growth inhibition of human Caki1 cells at 10 uM after 48 hrs by SRB assay; settings: CAKI-1, 48 h, read-out: GI; method in brief: as §1
[20] = system: 786-0; test: Growth inhibition of human 786-0 cells at 10 uM after 48 hrs by SRB assay; settings: 786-0, 48 h, read-out: GI; method in brief: as §1
[21] = Growth inhibition of human NCI-ADR-RES cells at 10 uM after 48 hrs by SRB assay; settings: read-out: GI; method in brief: as §1
[22] = system: OVCAR-5; test: Growth inhibition of human OVCAR5 cells at 10 uM after 48 hrs by SRB assay; settings: OVCAR-5, 48 h, read-out: GI; method in brief: as §1
[23] = system: OVCAR-4; test: Growth inhibition of human OVCAR4 cells at 10 uM after 48 hrs by SRB assay; settings: OVCAR-4, 48 h, read-out: GI; method in brief: as §1
[24] = system: UACC-62; test: Growth inhibition of human UACC62 cells at 10 uM after 48 hrs by SRB assay; settings: UACC-62, 48 h, read-out: GI; method in brief: as §2
[25] = system: SK-MEL-5; test: Growth inhibition of human SK-MEL-5 cells at 10 uM after 48 hrs by SRB assay; settings: SK-MEL-5, 48 h, read-out: GI; method in brief: as §1
[26] = system: SK-MEL-28; test: Growth inhibition of human SK-MEL-28 cells at 10 uM after 48 hrs by SRB assay; settings: SK-MEL-28, 48 h, read-out: GI; method in brief: as §1
[27] = system: SK-MEL-2; test: Growth inhibition of human SK-MEL-2 cells at 10 uM after 48 hrs by SRB assay; settings: SK-MEL-2, 48 h, read-out: GI; method in brief: as §1
[28] = system: M14; test: Growth inhibition of human M14 cells at 10 uM after 48 hrs by SRB assay; settings: M14, 48 h, read-out: GI; method in brief: as §1
[29] = system: LOX IMVI; test: Growth inhibition of human LOXIMVI cells at 10 uM after 48 hrs by SRB assay; settings: read-out: GI; method in brief: as §1
[30] = system: Malme-3M; test: Growth inhibition of human MALME-3M cells at 10 uM after 48 hrs by SRB assay; settings: read-out: GI; method in brief: as §1
[31] = system: U-251; test: Growth inhibition of human U251 cells at 10 uM after 48 hrs by SRB assay; settings: U-251, 48 h, read-out: GI; method in brief: as §2
[32] = system: SNB-19; test: Growth inhibition of human SNB19 cells at 10 uM after 48 hrs by SRB assay; settings: SNB-19, 48 h, read-out: GI; method in brief: as §2
[33] = system: SF-295; test: Growth inhibition of human SF295 cells at 10 uM after 48 hrs by SRB assay; settings: SF-295, 48 h, read-out: GI; method in brief: as §1
[34] = system: SF-539; test: Growth inhibition of human SF539 cells at 10 uM after 48 hrs by SRB assay; settings: SF-539, 48 h, read-out: GI; method in brief: as §1
[35] = system: SF-268; test: Growth inhibition of human SF268 cells at 10 uM after 48 hrs by SRB assay; settings: SF-268, 48 h, read-out: GI; method in brief: as §1
[36] = system: SR; test: Growth inhibition of human SR cells at 10 uM after 48 hrs by SRB assay; settings: read-out: GI; method in brief: as §2
[37] = system: IGROV-1; test: Growth inhibition of human IGROV1 cells at 10 uM after 48 hrs by SRB assay; settings: IGROV-1, 48 h, read-out: GI; method in brief: as §1

| Compound | inhibition of growth at 10 µM [1] | inhibition of growth at 10 µM [2] | inhibition of growth at 10 µM [3] | inhibition of growth at 10 µM [4] | inhibition of growth at 10 µM [5] | inhibition of growth at 10 µM [6] | inhibition of growth at 10 µM [7] | growth inhibition (GI) [8] | inhibition of growth at 10 µM [9] | inhibition of growth at 10 µM [10] | inhibition of growth at 10 µM [11] | inhibition of growth at 10 µM [12] | inhibition of growth at 10 µM [13] | inhibition of growth at 10 µM [14] | inhibition of growth at 10 µM [15] | inhibition of growth at 10 µM [16] | inhibition of growth at 10 µM [17] | inhibition of growth at 10 µM [18] | inhibition of growth at 10 µM [19] | inhibition of growth at 10 µM [20] | further results |
| --- | --- | --- | --- | --- | --- | --- | --- | --- | --- | --- | --- | --- | --- | --- | --- | --- | --- | --- | --- | --- | --- |
| O=c1c2cccc3c(Nc4ccc(F)cc4)ccc(c32)c2nc3ccccc3n12 | 28.9% | < 20% | 32.2% | 22.1% | < 20% | 46.8% | < 20% | Active | < 20% | 26.4% | 89.9% | 22.8% | < 20% | 50.8% | < 20% | < 20% | 33.8% | < 20% | 20.1% | < 20% | inhibition of growth at 10 µM [21]: < 20%; inhibition of growth at 10 µM [22]: < 20%; inhibition of growth at 10 µM [23]: 24%; inhibition of growth at 10 µM [24]: 32.2%; inhibition of growth at 10 µM [25]: 29.6%; inhibition of growth at 10 µM [26]: < 20%; inhibition of growth at 10 µM [27]: < 20%; inhibition of growth at 10 µM [28]: < 20%; inhibition of growth at 10 µM [29]: < 20%; inhibition of growth at 10 µM [30]: < 20%; inhibition of growth at 10 µM [31]: < 20%; inhibition of growth at 10 µM [32]: 22.4%; inhibition of growth at 10 µM [33]: < 20%; inhibition of growth at 10 µM [34]: < 20%; inhibition of growth at 10 µM [35]: < 20% |
| CCCCNc1ccc2c3c1cccc3c(=O)n1c3ccccc3nc21 | 23.8% | 28.1% | < 20% | 51.6% | 40% | 38.8% | < 20% | Active | < 20% | < 20% | 89.7% | < 20% | < 20% | 41.4% | < 20% | < 20% | < 20% | < 20% | 56.8% | < 20% | inhibition of growth at 10 µM [36]: 84.4%; inhibition of growth at 10 µM [21]: < 20%; inhibition of growth at 10 µM [22]: < 20%; inhibition of growth at 10 µM [23]: < 20%; inhibition of growth at 10 µM [37]: 58.2%; inhibition of growth at 10 µM [24]: < 20%; inhibition of growth at 10 µM [25]: 24.5%; inhibition of growth at 10 µM [26]: < 20%; inhibition of growth at 10 µM [28]: < 20%; inhibition of growth at 10 µM [29]: 24.1%; inhibition of growth at 10 µM [30]: < 20%; inhibition of growth at 10 µM [32]: < 20%; inhibition of growth at 10 µM [34]: < 20%; inhibition of growth at 10 µM [35]: < 20% |
